Experimental data from ChEMBL document CHEMBL5331128, “Alicyclic Ring Size Variation of 4-Phenyl-2-naphthoic Acid Derivatives as P2Y14 Receptor Antagonists” (J Med Chem, 2023).
pIC50, pKi: −log10 of the molar value. The source made the active and inactive calls.

Experiments:
[1] = Microsomal stability in mouse liver microsomes assessed as half life; format: ADME, Microsome
[2] = Intraperitoneal bioavailability in Wistar rat at 3 mg/kg and measured upto 24 hrs; settings: in vivo, ip
[3] = target: T1, Muscarinic acetylcholine receptor M5 (Homo sapiens, UniProt P08912); test: Displacement of […] from human muscarinic M5 receptor assessed as inhibition constant by radioligand displacement assay
T1 sequence (P08912 whole entry): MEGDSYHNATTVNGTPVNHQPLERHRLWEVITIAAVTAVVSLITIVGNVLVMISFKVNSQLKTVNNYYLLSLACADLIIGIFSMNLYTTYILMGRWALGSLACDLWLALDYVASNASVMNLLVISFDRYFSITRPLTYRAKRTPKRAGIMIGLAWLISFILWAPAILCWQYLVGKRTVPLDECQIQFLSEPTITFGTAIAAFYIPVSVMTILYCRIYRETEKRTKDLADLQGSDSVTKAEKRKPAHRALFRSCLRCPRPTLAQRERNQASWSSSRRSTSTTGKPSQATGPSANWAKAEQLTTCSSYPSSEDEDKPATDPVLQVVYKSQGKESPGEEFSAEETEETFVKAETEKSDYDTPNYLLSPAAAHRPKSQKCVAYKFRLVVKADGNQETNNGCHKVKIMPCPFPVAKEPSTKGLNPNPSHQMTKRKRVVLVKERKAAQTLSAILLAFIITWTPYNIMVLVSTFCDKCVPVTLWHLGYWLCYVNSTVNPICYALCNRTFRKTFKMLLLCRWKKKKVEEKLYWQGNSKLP

Mus musculus [4] = test: Antiallodynic activity in CCI surgery neuropathic pain Hsd:ICR mouse model assessed as reversal of mechano-allodynia by measuring paw withdrawal threshold at 10 micromol/kg,po and measured upto 6 hrs by von frey test; format: functional, organism-based; settings: dose 10.0 µmol/kg
Method in brief: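 CCI neuropathic pain in adult male CD-1 mice. Single oral gavage dose of 10 μmol/kg on day 7 post-surgery. Vehicle 5% DMSO + 10% (Kolliphor HS 15:DMSO 5:95) in 0.5% methylcellulose, 0.2 mL. Von Frey paw withdrawal threshold on both hindpaws. Mean ± SD; two-way ANOVA with Dunnett's test.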

[5] = Acute toxicity in Wistar rat assessed as morbidity at 0.5 mg/kg, iv and measured upto 24 hrs; format: organism-based; settings: in vivo
Method in brief: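 Male Wistar rats; single dose at 1, 3 or 10 mg/kg i.p., or 0.5 mg/kg i.v. Animals were watched for mortality and morbidity over the experimental period, in the course of a plasma pharmacokinetic study.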

Cytochrome P450 2C19 = Cytochrome P450 2C19 (Homo sapiens, UniProt P33261); test: Inhibition of CYP2C19 (unknown origin); format: ADME
[6] = Half life in Wistar rat at 1 mg/kg, ip and measured upto 24 hrs; format: ADME, organism-based; settings: in vivo
Mus musculus [7] = test: Antiallodynic activity in CCI surgery neuropathic pain Hsd:ICR mouse model assessed as reversal of mechano-allodynia by measuring paw withdrawal threshold at 10 micromol/kg,ip and measured upto 5 days by von frey test; format: functional, organism-based; settings: dose 10.0 µmol/kg, time <= 5.0 day
Method in brief: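 CCI neuropathic pain in adult male Hsd:ICR (CD-1) mice (20–30 g). Single i.p. injection on day 7 after sciatic nerve constriction, at peak pain. Vehicle 10% (Kolliphor HS 15:DMSO 5:95) in saline, 0.2 mL. Paw withdrawal threshold by von Frey filaments on ipsilateral and contralateral hindpaws. Mean ± SD; two-way ANOVA with Dunnett's test versus day 0 and day 7.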

[8] = Cmax in Wistar rat plasma at 10 mg/kg, ip and measured upto 24 hrs; format: ADME, organism-based; parameters: time < 24 hrs, dose 10 mg/kg, route ip
Mus musculus [9] = test: Protection against cardiac ischemia/reperfusion induced C57BL/6J mouse injury model assessed as reduction in infarct size at 2 mg/kg, sc prior to 0.5 hrs of myocardial ischemia and 48 h of reperfusion (Rvb= 26.4%); format: functional; parameters: scale not given: the % may be the effect or the level left; settings: time 48.5 hrs
Mus musculus [10] = test: Anti-asthmatic activity against OVA/Aspergillus-sensitized protease-mediated C57BL/6J mouse model allergic asthma assessed as reduction in macrophages in BAL fluid at 10 mg/kg,ip followed by 0.5 hrs OVA challenge and measured after 48 hrs; format: functional, organism-based; settings: time 48.5 hrs
Mus musculus [11] = test: Anti-asthmatic activity against OVA/Aspergillus-sensitized protease-mediated C57BL/6J mouse model allergic asthma assessed as reduction in lymphocytes in BAL fluid at 10 mg/kg,ip followed by 0.5 hrs OVA challenge and measured after 48 hrs; format: functional, organism-based; settings: time 48.5 hrs
[12] = Half life in Wistar rat at 10 mg/kg, ip and measured upto 24 hrs; format: ADME, organism-based; settings: in vivo
[13] = Cmax in Wistar rat plasma at 3 mg/kg, ip and measured upto 24 hrs; format: ADME, organism-based; parameters: dose 3 mg/kg, time < 24 hrs, route ip
Cytochrome P450 2C9 = Cytochrome P450 2C9 (Homo sapiens, UniProt P11712); test: Inhibition of CYP2C9 (unknown origin); format: ADME
[14] = Microsomal stability in human liver microsomes assessed as half life; format: ADME, Microsome
Mus musculus [15] = test: Anti-asthmatic activity against OVA/Aspergillus-sensitized protease-mediated C57BL/6J mouse model allergic asthma assessed as reduction in airway eosinophilia in BAL fluid at 10 mg/kg,ip followed by 0.5 hrs OVA challenge and measured after 48 hrs; format: functional, organism-based; settings: time 48.5 hrs
[16] = Protein binding in mouse plasma assessed as bound fraction; format: ADME, cell-free
P2Y purinoceptor 14 = target: T2, P2Y purinoceptor 14 (Homo sapiens, UniProt Q15391); test: Displacement of fluorescent tracer 4-(4-(1-(4-(1-(6-(3-carboxylato-4-(3-iminio-3H-xanthen-9-yl)benzamido)hexyl)-4,5-dihydro-1H-pyrrol-3-yl)butyl)piperidin-1-ium-4-yl)phenyl)-7-(4-(trifluoromethyl)phenyl)-2-naphthoate from human P2Y14R stably expressed in CHO cells by flow cytometry; format: cell-based
T2 sequence (Q15391 whole entry): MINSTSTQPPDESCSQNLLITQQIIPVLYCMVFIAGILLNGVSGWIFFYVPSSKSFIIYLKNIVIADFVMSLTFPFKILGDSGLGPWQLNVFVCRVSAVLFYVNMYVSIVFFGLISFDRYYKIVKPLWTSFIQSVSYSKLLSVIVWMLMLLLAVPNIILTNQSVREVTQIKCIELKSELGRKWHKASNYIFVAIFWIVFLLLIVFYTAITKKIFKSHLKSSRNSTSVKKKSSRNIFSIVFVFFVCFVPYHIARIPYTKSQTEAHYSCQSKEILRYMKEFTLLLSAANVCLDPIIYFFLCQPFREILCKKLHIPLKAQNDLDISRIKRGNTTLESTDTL
Method in brief: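 Whole-cell competitive binding: CHO cells expressing hP2Y14R (or HEK-293 cells expressing mP2Y14R) incubated with AlexaFluor488-labelled antagonist tracer at 20 nM.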

[17] = Microsomal stability in rat liver microsomes assessed as half life; format: ADME, Microsome

Sequence of Cytochrome P450 2C19 (P33261 whole entry): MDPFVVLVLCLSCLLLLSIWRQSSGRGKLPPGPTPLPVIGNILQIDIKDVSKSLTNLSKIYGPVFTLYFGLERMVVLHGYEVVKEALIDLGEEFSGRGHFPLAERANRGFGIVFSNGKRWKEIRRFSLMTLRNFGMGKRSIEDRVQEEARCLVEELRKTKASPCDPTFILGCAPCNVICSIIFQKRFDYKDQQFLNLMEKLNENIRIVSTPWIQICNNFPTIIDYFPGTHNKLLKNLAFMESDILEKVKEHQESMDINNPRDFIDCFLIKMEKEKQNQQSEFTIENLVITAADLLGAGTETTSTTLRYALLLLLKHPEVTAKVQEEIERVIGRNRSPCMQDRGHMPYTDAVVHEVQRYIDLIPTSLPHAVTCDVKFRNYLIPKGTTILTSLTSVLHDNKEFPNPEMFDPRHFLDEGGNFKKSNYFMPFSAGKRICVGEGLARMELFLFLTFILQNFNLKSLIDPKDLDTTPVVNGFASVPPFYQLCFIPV
Sequence of Cytochrome P450 2C9 (P11712 whole entry): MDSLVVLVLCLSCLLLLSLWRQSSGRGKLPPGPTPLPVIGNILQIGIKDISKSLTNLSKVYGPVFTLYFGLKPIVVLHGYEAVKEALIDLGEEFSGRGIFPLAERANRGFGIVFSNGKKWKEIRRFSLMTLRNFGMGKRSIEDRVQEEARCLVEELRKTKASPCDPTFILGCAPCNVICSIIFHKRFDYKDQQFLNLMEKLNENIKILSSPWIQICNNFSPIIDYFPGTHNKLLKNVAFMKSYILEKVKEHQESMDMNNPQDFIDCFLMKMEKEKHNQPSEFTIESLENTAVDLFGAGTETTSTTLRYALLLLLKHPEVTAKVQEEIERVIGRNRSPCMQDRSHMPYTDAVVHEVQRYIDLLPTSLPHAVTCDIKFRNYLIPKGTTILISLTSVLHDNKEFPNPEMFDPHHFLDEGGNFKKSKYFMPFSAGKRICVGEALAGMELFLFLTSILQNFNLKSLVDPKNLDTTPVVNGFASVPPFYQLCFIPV

In the case of `O=C(O)c1cc(-c2ccc([C@]3(O)[C@@H]4CNC[C@H]3C4)cc2)c2ccc(-c3ccc(C(F)(F)F)cc3)cc2c1`, the t1/2 [1] was 5.92 h, the bioavailability [2] was 114% and the pKi [3] was 5.22. For the same compound, the Activity (Mus musculus [4]) was “Active”, the Activity [5] was “Non-Toxic” and the pIC50 (Cytochrome P450 2C19) was < 4.52. For the same compound, the t1/2 [6] was 3.01 h, the Activity (Mus musculus [7]) was “Active” and the Cmax [8] was 4000 nM. The Activity (Mus musculus [9]) was 31.8%, the Activity (Mus musculus [10]) was “inactive” and the Activity (Mus musculus [11]) was “inactive”. The t1/2 [12] was 4.15 h, the Cmax [13] was 1300 nM and the pIC50 (Cytochrome P450 2C9) was < 4.52. The t1/2 [14] was > 6.67 h, the Activity (Mus musculus [15]) was “Active” and the PPB [16] was 99.86%. For the same compound, the pIC50 (P2Y purinoceptor 14) was 8.23 and the t1/2 [17] was 5.7 h.
